Assay results: ChEMBL document CHEMBL4177705, “Antiplasmodial alkaloids from bulbs of Amaryllis belladonna Steud” (Bioorg Med Chem Lett, 2018); call rule not given here

How the values were obtained:
[1] = test system: Plasmodium falciparum; assay: Antiplasmodial activity against chloroquine-resistant ring stage Plasmodium falciparum Dd2 after 72 hrs by SYBR green 1 dye based assay; format: functional, organism-based
[2] = test system: A2780; assay: Cytotoxicity against human A2780 cells; format: cell-based
In short: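 Antiproliferative assay on the A2780 ovarian cell line, reported as IC50 in µM.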

[3] = Plasmodium falciparum, Dd2, 72 h, read-out: IC50
[4] = Homo sapiens, A2780, read-out: IC50

| SMILES | IC50 [1] | IC50 ([2]; a2780) | IC50 [1, 3] [µM] | IC50 [2, 4] [µM] |
| --- | --- | --- | --- | --- |
| O=c1c2cc3c(cc2c2cccc4ccn1c42)OCO3 | Not Active | Non-Toxic | – | – |
| C[C@@H]1CC[C@H]2[C@@H](C)C(=O)O[C@@H]3O[C@@]4(C)CC[C@@H]1[C@]32OO4 [ARTEMISININ] | – | – | 0.0121 | – |
| COC1=CC(=O)[C@@]23CCN(Cc4c2cc2c(c4OC)OCO2)[C@@H]3C1 [DISTICHAMINE] | – | – | > 50 | > 60 |
| COc1c2c(cc3c1OCO3)[C@]13C=C[C@H](OC)C[C@H]1[N@](C2)C[C@H]3OC(C)=O | – | – | 35 | > 60 |
| COc1c2c(cc3c1OCO3)[C@@]13CC[N@@](C2)[C@@H]1[C@H](O)[C@H](OC)C[C@H]3O | – | – | 37 | > 60 |
| COc1c2c(cc3c1OCO3)[C@]13C=C[C@H](OC)C[C@H]1[N@](C2)C[C@H]3O | – | – | 7.3 | > 60 |
| CC(=O)O[C@@H]1CC=C2CCN3Cc4cc5c(cc4[C@H]1[C@@H]23)OCO5 [ACETYLCARANINE] | – | – | 3.5 | 56 |
